In ChEMBL document CHEMBL1122269, “Synthesis and biological evaluation of neutral derivatives of 5-fluoro-2'-deoxyuridine 5'-phosphate” (1983):

Key:
P388 [1] = assay: Percentage increase in life span of murine leukemia P388 resistant to 5-FU, at a dose 15 mg/kg; type: functional; conditions: Mus musculus
How it was run: (§1)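 P-388 model in male BDF₁ mice, six per group, average weight 23 g: 1×10^6 cells ip on day 0, then compound in 0.9% saline ip daily ×5 from 24 h. Mice were observed up to 60 days. % ILS = (T/C − 1) × 100, using median survival of treated mice versus saline-treated controls.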

P388 [2] = assay: Median survival time (MST) of murine leukemia P388 (1*10e 6 cells) resistant to 5-FU in mice, dose of 20 mg/kg (i.p.); type: functional, Mus musculus; conditions: route intraperitoneal
How it was run: (§2)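 Male BDF₁ mice, six per group, average weight 23 g, were inoculated ip with 1×10^6 P-388 cells on day 0. Compound in 0.9% saline was given ip daily for 5 days from 24 h post-implant. Mice were followed for 60 days or until death, and median survival time was recorded. Saline-treated controls numbered 20 mice.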

P388 [3] = assay: Median survival time (MST) of murine leukemia P388 (1*10e 6 cells) sensitive to 5-FU in mice, dose of 35 mg/kg(ip); type: functional, Mus musculus; how it was run: as §2
P388 [4] = assay: Median survival time (MST) of murine leukemia P388 (1*10e 6 cells) resistant to 5-FU in […] mice, dose of 35 mg/kg(ip); type: functional, Mus musculus; how it was run: as §2
P388 [5] = assay: Percentage increase in life span of murine leukemia P388 resistant to 5-FU, at a dose 35 mg/kg; type: functional; conditions: Mus musculus; how it was run: as §1
P388 [6] = assay: Average percentage weight change on day 6 in murine leukemia P388 resistant to 5-FU at a dose of 35 mg/kg; type: functional, Mus musculus
How it was run: (§3)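 Male BDF₁ mice, six per group, average weight 23 g, were given 1×10^6 P-388 cells ip on day 0. Compound in 0.9% saline was dosed ip once daily for 5 consecutive days, starting 24 h after tumour transplant.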

P388 [7] = assay: Percentage increase in life span of murine leukemia P388 sensitive to 5-FU, at a dose 35 mg/kg; type: functional; conditions: Mus musculus; how it was run: as §1
P388 [8] = assay: Median survival time (MST) of murine leukemia P388 (1*10e 6 cells) resistant to 5-FU in mice, dose of 15 mg/kg(ip); type: functional, Mus musculus; how it was run: as §2
P388 [9] = assay: Percentage increase in life span of murine leukemia P388 resistant to 5-FU, at a dose 20 mg/kg; type: functional; conditions: Mus musculus; how it was run: as §1
P388 [10] = assay: Median survival time (MST) of murine leukemia P388 (1*10e 6 cells) sensitive to 5-FU in mice, dose of 20 mg/kg(ip); type: functional, Mus musculus; how it was run: as §2
P388 [11] = assay: Percentage increase in life span of murine leukemia P388 sensitive to 5-FU, at a dose 20 mg/kg; type: functional; conditions: Mus musculus; how it was run: as §1
P388 [12] = assay: Average percentage weight change on day 6 in murine leukemia P388 resistant to 5-FU at a dose of 20 mg/Kg; type: functional, Mus musculus; how it was run: as §3
P388 [13] = assay: Average percentage weight change on day 6 in murine leukemia P388 sensitive to 5-FU at a dose of 35 mg/kg; type: functional, Mus musculus; how it was run: as §3
P388 [14] = assay: Average percentage weight change on day 6 in murine leukemia P388 resistant to 5-FU at a dose of 15 mg/kg; type: functional, Mus musculus; how it was run: as §3
P388 [15] = assay: Average percentage weight change on day 6 in murine leukemia P388 sensitive to 5-FU at a dose of 20 mg/kg; type: functional, Mus musculus; how it was run: as §3
P388 [16] = assay: Average percentage weight change on day 6 in murine leukemia P388 sensitive to 5-FU at dose 500 mg/kg; type: functional, Mus musculus
How it was run: (§4)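 Male BDF₁ mice, six per group, average weight 23 g, were inoculated ip on day 0 with 1×10^6 P-388 leukemia cells, either 5-FU-sensitive or 5-FU-resistant. Compound in 0.9% saline was given ip once daily for 5 consecutive days, starting 24 h after tumor transplantation. Saline-treated animals served as controls.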

P388 [17] = assay: Median survival time (MST) of murine leukemia P388 (1*10e 6 cells) resistant to 5-FU in mice at dose of 108 mg/kg(ip); type: functional, Mus musculus; how it was run: as §2
P388 [18] = assay: Percentage increase in life span of murine leukemia P388 sensitive to 5-FU, at dose 300 mg/kg; type: functional; conditions: Mus musculus; how it was run: as §1
P388 [19] = assay: Median survival time (MST) of murine leukemia P388 (1*10e 6 cells) sensitive to 5-FU in mice at dose of 108 mg/kg(ip); type: functional, Mus musculus; how it was run: as §2
P388 [20] = assay: Average percentage weight change on day 6 in murine leukemia P388 sensitive to 5-FU at dose 108 mg/kg; type: functional, Mus musculus; how it was run: as §4
P388 [21] = assay: Median survival time (MST) of murine leukemia P388 (1*10e 6 cells) sensitive to 5-FU in mice at dose of 300 mg/kg(ip); type: functional, Mus musculus; how it was run: as §2
P388 [22] = assay: Percentage increase in life span of murine leukemia P388 resistant to 5-FU, at a dose 300 mg/kg; type: functional; conditions: Mus musculus; how it was run: as §1
P388 [23] = assay: Average percentage weight change on day 6 in murine leukemia P388 sensitive to 5-FU at dose 180 mg/kg; type: functional, Mus musculus; how it was run: as §4
P388 [24] = assay: Average percentage weight change on day 6 in murine leukemia P388 resistant to 5-FU at dose 108 mg/kg; type: functional, Mus musculus; how it was run: as §4
P388 [25] = assay: Average percentage weight change on day 6 in murine leukemia P388 resistant to 5-FU at dose 300 mg/Kg; type: functional, Mus musculus; how it was run: as §4
P388 [26] = assay: Median survival time (MST) of murine leukemia P388 (1*10e 6 cells) resistant to 5-FU in mice at dose of 180 mg/kg(ip); type: functional, Mus musculus; how it was run: as §2
P388 [27] = assay: Average percentage weight change on day 6 in murine leukemia P388 sensitive to 5-FU at dose 300 mg/kg; type: functional, Mus musculus; how it was run: as §4
P388 [28] = assay: Percentage increase in life span of murine leukemia P388 resistant to 5-FU at dose 180 mg/kg; type: functional; conditions: Mus musculus; how it was run: as §1
P388 [29] = assay: Percentage increase in life span of murine leukemia P388 resistant to 5-FU at dose 108 mg/kg; type: functional; conditions: Mus musculus; how it was run: as §1
P388 [30] = assay: Median survival time (MST) of murine leukemia P388 (1*10e 6 cells) sensitive to 5-FU in mice at dose of 180 mg/kg(ip); type: functional, Mus musculus; how it was run: as §2
P388 [31] = assay: Median survival time (MST) of murine leukemia P388 (1*10e 6 cells) resistant to 5-FU in mice at dose of 500 mg/kg(ip); type: functional, Mus musculus; how it was run: as §2
P388 [32] = assay: Percentage increase in life span of murine leukemia P388 sensitive to 5-FU at dose 500 mg/kg; type: functional; conditions: Mus musculus; how it was run: as §1
P388 [33] = assay: Percentage increase in life span of murine leukemia P388 resistant to 5-FU at dose 500 mg/kg; type: functional; conditions: Mus musculus; how it was run: as §1
P388 [34] = assay: Median survival time (MST) of murine leukemia P388 (1*10e 6 cells) resistant to 5-FU in mice at dose of 300 mg/kg(ip); type: functional, Mus musculus; how it was run: as §2
P388 [35] = assay: Percentage increase in life span of murine leukemia P388 sensitive to 5-FU, at dose 180 mg/kg; type: functional; conditions: Mus musculus; how it was run: as §1
P388 [36] = assay: Percentage increase in life span of murine leukemia P388 sensitive to 5-FU, at dose 108 mg/kg; type: functional; conditions: Mus musculus; how it was run: as §1
P388 [37] = assay: Average percentage weight change on day 6 in murine leukemia P388 resistant to 5-FU at dose 180 mg/kg; type: functional, Mus musculus; how it was run: as §4
P388 [38] = assay: Median survival time (MST) of murine leukemia P388 (1*10e 6 cells) sensitive to 5-FU in mice at dose of 500 mg/kg(ip); type: functional, Mus musculus; how it was run: as §2
P388 [39] = assay: Average percentage weight change on day 6 in murine leukemia P388 resistant to 5-FU at dose 500 mg/kg; type: functional, Mus musculus; how it was run: as §4

O=c1[nH]cc(F)c(=O)[nH]1 [FLUOROURACIL]
ILS at 15 mg/kg (P388 [1]): 10%
MST (P388 [2]): 11 days
MST (P388 [3]): 8 days
MST (P388 [4]): 9 days
ILS at 35 mg/kg (P388 [5]): -10%
Weight change (P388 [6]): -14.2%
ILS at 35 mg/kg (P388 [7]): -11%
MST (P388 [8]): 11 days
ILS at 20 mg/kg (P388 [9]): 10%
MST (P388 [10]): 19 days
ILS at 20 mg/kg (P388 [11]): 111%
Weight change (P388 [12]): -3.9%
Weight change (P388 [13]): -21.8%
Weight change (P388 [14]): -6.2%
Weight change (P388 [15]): -16.5%

O=c1[nH]c(=O)n([C@H]2C[C@H](O)[C@@H](COP3(=O)OCCCO3)O2)cc1F
Weight change (P388 [16]): -12.4%
MST (P388 [17]): 10 days
ILS at 300 mg/kg (P388 [18]): 22%
MST (P388 [19]): 10 days
Weight change (P388 [20]): 1.7%
MST (P388 [21]): 11 days
ILS at 300 mg/kg (P388 [22]): 0%
Weight change (P388 [23]): 0%
Weight change (P388 [24]): 6.3%
Weight change (P388 [25]): 1.2%
MST (P388 [26]): 10 days
Weight change (P388 [27]): -8.8%
ILS at 180 mg/kg (P388 [28]): 0%
ILS at 108 mg/kg (P388 [29]): 0%
MST (P388 [30]): 10 days
MST (P388 [31]): 10 days
ILS at 500 mg/kg (P388 [32]): 33%
ILS at 500 mg/kg (P388 [33]): 0%
MST (P388 [34]): 10 days
ILS at 180 mg/kg (P388 [35]): 11%
ILS at 108 mg/kg (P388 [36]): 11%
Weight change (P388 [37]): 4.1%
MST (P388 [38]): 12 days
Weight change (P388 [39]): 0.6%
